Assay [1] is described as follows: SK-BR-3 cell growth inhibitors, pilot screen, 24 h, human (AID 572;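 active = viability at or below 10% of carrier control in both of two separate runs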;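 note: compound exposure lasted between 18 and 24 h rather than exactly 24 h; 100% = carrier-treated control wells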). The following applies: SK-BR-3 viability, CellTiter-Glo luminescence, at 10 µM, stronger effect = lower value. On the technique in general: ATP-based viability assays read luminescence as a measure of living cells.
The nature of assay [2]: HUVEC growth inhibition – cell-based, human, primary screen (AID 575).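 Note: 100% = median of untreated cell wells with 0.1% DMSO on each plate.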 To be noted: HUVEC proliferation, CellTiter-Glo luminescence, 72 h; at 10 µM; stronger effect = lower value. Summed up:
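Assay system: Primary human umbilical vein endothelial cells | Quantity: 1250 cells per well | Medium: Supplemented EBM, 2% fetal bovine serum | Detection: CellTiter-Glo luminescence measuring cellular ATP | Read-out: % viability vs DMSO wells | Plate: Collagen-coated 384-well format | Times: 72 h exposure, 37 °C, 5% CO2, 30 min RT equilibration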

The nature of assay [3]: growth inhibitors of H69AR lung tumor, primary screen, human, duplicate replicates (AID 580;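 active = viability at or under a set limit in both replicates, limit being median viability minus 3 SD, cut at about 48% in these data, passing the limit was not always enough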;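 note: 100% = mean luminescence of untreated wells and 0% = no signal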). The following applies: H69AR lung tumor cells viability, ATP luminescence, 72 h; at 10 µM; stronger effect = lower value.
A short description of assay [4]: reversal of MRP1-mediated doxorubicin resistance, pilot screen, H69AR cells, doxorubicin co-treatment (AID 601;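 active = viability loss from added drug above about 55%, and viability with drug at most 40%, in both replicates, limit read from the data, passing the limit was not always enough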). The following applies: CellTiter-Glo, 72 h, at 10 µM; for differential viability (reversal): stronger effect = higher value.
Assay [5] is described as follows: 384-well plate pilot, post-Golgi transport modulator project, inhibition of yeast transport mutant growth (AID 636; in the data active = inhibition above about 31%). To be noted: absorbance 615 nm, about 18 h, stronger effect = higher value.
Assay [6] is described as follows: growth suppression of yeast trafficking mutant, preliminary HTS, modulators of trafficking downstream of Golgi apparatus project, 1536-format plate, OD 615 nm (AID 637; in the data active = inhibition above about 30%). The following applies: yeast transport mutant growth, absorbance 615 nm, 18 h; stronger effect = higher value.
Setting [7] is: H69AR cells + 2 uM doxorubicin, measured here: viability with 2 uM doxorubicin, stronger effect = lower value.
[8] abbreviates: H69AR cells, compound alone cytotoxicity.

The values that follow come from PubChem BioAssay.

SMILES strings stand for the structures. Activity calls are given as the source filed them.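 Rule for the calls, unless noted: active = viability at or below 30% in both replicate assays; inconclusive = viability at or below 30% in just one of the two assays; inactive = the rest.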

For orientation: viability means a read-out of living cells in per cent, often relative to untreated cells. Usually inhibition stands for the relative decrease from the control value, in per cent.

With `COc1ccc(C(=O)CSc2nnc(-c3ccc(C)cc3)o2)cc1`, the viability in assay [1] was 97% (inactive); in assay [2], 110% (inactive); in assay [3], 86.4% (inactive); in assay [4] (setting [7]), 89%; in assay [4] (setting [8]), 86.4%. In addition, the differential viability (reversal) in assay [4] (H69AR cells + 2 uM doxorubicin) is -2.64% (inactive). In addition, the inhibition in assay [5] is 4% (inactive); in assay [6], 5.09% (inactive).
With `CC1(C)CC(=O)CC(=Nc2ccc(C(=O)O)cc2)C1`, the viability in assay [1] is 92% (inactive); in assay [2] it was 97.3% (inactive); in assay [3], 87.7% (inactive); in assay [4] (setting [7]) it was 92.1%; in assay [4] (setting [8]) it was 87.7%. In assay [4] (H69AR cells + 2 uM doxorubicin), the differential viability (reversal) was -4.41% (inactive). Moreover, the inhibition in assay [5] was -3.64% (inactive); in assay [6], -0.16% (inactive).
`C[N+](C)(C)CCOP(=O)([O-])OC[C@H](O)CO`: the viability in assay [1] is 100% (inactive); in assay [2], 99.1% (inactive); in assay [3], 96% (inactive); in assay [4] (setting [7]), 95%; in assay [4] (setting [8]), 96%. For the same compound, the differential viability (reversal) in assay [4] (H69AR cells + 2 uM doxorubicin) was 0.95% (inactive). In addition, the inhibition was -2.99% (inactive) in assay [5] and -5.17% (inactive) in assay [6].
Consider `O=C(c1csc2ccccc12)n1cccn1`, for which the viability in assay [1] is 117% (inactive); in assay [2], 89.7% (inactive); in assay [3], 93% (inactive); in assay [4] (setting [7]), 86.3%; in assay [4] (setting [8]) it was 93%. Moreover, the differential viability (reversal) in assay [4] (H69AR cells + 2 uM doxorubicin) was 6.73% (inactive). The inhibition is -12.3% (inactive) in assay [5] and -1.29% (inactive) in assay [6].
In the case of `CN(C)c1nc(OCCOC(=O)Nc2ccc(Cl)cc2Cl)nc(N(C)C)n1`, the viability is 70% (inactive) in assay [1]; 103% (inactive) in assay [2]; 96.3% (inactive) in assay [3]; 79.9% in assay [4] (setting [7]); 96.3% in assay [4] (setting [8]). In addition, the differential viability (reversal) in assay [4] (H69AR cells + 2 uM doxorubicin) was 16.4% (inactive). Further, the inhibition in assay [5] is -5.21% (inactive); in assay [6], 2.91% (inactive).
`CC1CNCCN1S(=O)(=O)c1cccc2cnccc12` (stereo not drawn): the viability is 100% (inactive) in assay [1]; 84.4% (inactive) in assay [2]; 102% (inactive) in assay [3]; 96.2% in assay [4] (setting [7]); 102% in assay [4] (setting [8]). Besides, the differential viability (reversal) in assay [4] (H69AR cells + 2 uM doxorubicin) is 5.87% (inactive). In addition, the inhibition in assay [5] is 1.3% (inactive); in assay [6] it was -1.83% (inactive).
On to `O=C(O)c1ccccc1Nc1cccc(C(F)(F)F)c1`, for which the viability in assay [1] was 135% (inactive); in assay [2], 69.6% (inactive); in assay [3] it was 88.6% (inactive); in assay [4] (setting [7]) it was 77.3%; in assay [4] (setting [8]), 88.6%. Also, in assay [4] (H69AR cells + 2 uM doxorubicin), the differential viability (reversal) is 11.3% (inactive). Also, the inhibition in assay [5] was -1.3% (inactive); in assay [6], 2% (inactive).
Take `COc1ccc(OC)c(S(=O)(=O)N2CCC(C(=O)NCc3ccccc3OC)CC2)c1`: the viability in assay [1] is 101% (inactive); in assay [2], 97.5% (inactive); in assay [3], 103% (inactive); in assay [4] (setting [7]), 103%; in assay [4] (setting [8]), 103%. The differential viability (reversal) in assay [4] (H69AR cells + 2 uM doxorubicin) is -0.525% (inactive). Also, the inhibition was 0.55% (inactive) in assay [5] and -4.03% (inactive) in assay [6].
Consider `CCN1CCc2c(C#N)c(N3CCCCC3)nc(NCc3ccccc3)c2C1`, for which the viability in assay [1] was 103% (inactive); in assay [2] it was 2.17% (active); in assay [3] it was 16.3% (active); in assay [4] (setting [7]) it was 26.4%; in assay [4] (setting [8]) it was 16.3%. Moreover, in assay [4] (H69AR cells + 2 uM doxorubicin), the differential viability (reversal) was -10.1% (inactive). Moreover, the inhibition was -4.4% (inactive) in assay [5] and 16.6% (inactive) in assay [6].
For the compound `CCc1ccc2[nH]c(=O)c(C(c3nnnn3CC3CCCO3)N3CCN4CCCC4C3)cc2c1` (stereo not drawn), the viability was 100% (inactive) in assay [1]; 109% (inactive) in assay [2]; 105% (inactive) in assay [3]; 91.1% in assay [4] (setting [7]); 105% in assay [4] (setting [8]). Further, the differential viability (reversal) in assay [4] (H69AR cells + 2 uM doxorubicin) is 14.1% (inactive). Moreover, the inhibition in assay [5] was -3.2% (inactive); in assay [6], -2.55% (inactive).
As for `COc1ccc(OC)c(N(CC(=O)Nc2cccnc2)S(=O)(=O)c2ccc(OC)c(OC)c2)c1`, the viability in assay [1] was 112% (inactive); in assay [2], 91% (inactive); in assay [3], 83.7% (inactive); in assay [4] (setting [7]), 85.7%; in assay [4] (setting [8]), 83.7%. Further, the differential viability (reversal) in assay [4] (H69AR cells + 2 uM doxorubicin) was -2.03% (inactive). Moreover, the inhibition in assay [5] was -6.58% (inactive); in assay [6], 0.91% (inactive).
Turning to `CCCn1c(SCC(=O)NC(=O)NCc2ccco2)n[nH]c1=O`, the viability in assay [1] was 101% (inactive); in assay [2], 90.4% (inactive); in assay [3], 96.6% (inactive); in assay [4] (setting [7]) it was 95.1%; in assay [4] (setting [8]), 96.6%. In assay [4] (H69AR cells + 2 uM doxorubicin), the differential viability (reversal) was 1.45% (inactive). The inhibition in assay [5] is -2.8% (inactive); in assay [6], -3.64% (inactive).
In the case of `Cc1nn(Cc2ccccc2)c2c1C(c1ccncc1)C(C#N)=C(N)O2` (stereo not drawn), the viability in assay [1] is 96% (inactive); in assay [2] it was 86% (inactive); in assay [3] it was 85% (inactive); in assay [4] (setting [7]), 87.7%; in assay [4] (setting [8]), 85%. Also, in assay [4] (H69AR cells + 2 uM doxorubicin), the differential viability (reversal) was -2.68% (inactive). In addition, the inhibition was -4.8% (inactive) in assay [5] and -3.27% (inactive) in assay [6].
`CC1CCCC(C)N1CCNC(=O)C1CCN(S(=O)(=O)N2CCCCC2)CC1` (stereo not drawn): the viability is 93% (inactive) in assay [1]; 110% (inactive) in assay [2]; 104% (inactive) in assay [3]; 90.7% in assay [4] (setting [7]); 104% in assay [4] (setting [8]). Further, the differential viability (reversal) in assay [4] (H69AR cells + 2 uM doxorubicin) is 13.1% (inactive). For the same compound, the inhibition in assay [5] is -1.2% (inactive); in assay [6] it was -2.55% (inactive).
In the case of `COc1cc(-c2nc(S(=O)(=O)c3ccc(C)cc3)c(N(C)C)o2)cc(OC)c1OC`, the viability in assay [1] is 71% (inactive); in assay [2] it was 93.2% (inactive); in assay [3], 87.9% (inactive); in assay [4] (setting [7]) it was 86.3%; in assay [4] (setting [8]), 87.9%. Moreover, the differential viability (reversal) in assay [4] (H69AR cells + 2 uM doxorubicin) is 1.51% (inactive). Moreover, the inhibition was -8.4% (inactive) in assay [5] and -1.09% (inactive) in assay [6].
With `Cc1cc(NC(=O)CSc2nc(CCC3CCCC3)nc3ccccc23)no1`, the viability is 92% (inactive) in assay [1]; 92.2% (inactive) in assay [2]; 22.3% (active) in assay [3]; 23.4% in assay [4] (setting [7]); 22.3% in assay [4] (setting [8]). In addition, the differential viability (reversal) in assay [4] (H69AR cells + 2 uM doxorubicin) was -1.14% (inactive). Besides, the inhibition in assay [5] was -2.86% (inactive); in assay [6], -5.08% (inactive).
